The values that follow come from PubChem BioAssay.

Unmarked numbers belong to inactive results. Records with an inconclusive call do not appear. Calls of active or inactive are those of the source.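 How the source made its calls, unless noted: active means inhibition over a set limit, the all-compound mean plus 3 SD, in both replicate runs; inconclusive means over that limit in just one replicate run; inactive means at or under that limit in both runs.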

Assay [1] is described as follows: S. cerevisiae growth inhibition in permissive medium (OD615), pilot counter-assay for S. cerevisiae lifespan shortening project, permissive growth control (AID 705;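 active means growth inhibition above 25% in both replicates, a cutoff set 3 SD above the mean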). Particulars: OD615, 24 h, at 10 µM, stronger effect = higher value. A digest of the protocol: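 Material: engineered DeaD yeast; compound dosing: one dose 10 µM, DMSO 0.25% final; measure: yeast growth inhibition indicated by reduced 24 h OD615; detection: OD615 turbidity read; incubation: cells pre-grown 4 h, then 24 h compound exposure, 30 °C humidified; medium: permissive synthetic complete medium with raffinose and galactose carbon sources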

The nature of assay [2]: S. cerevisiae growth inhibition in restrictive medium, OD615, pilot screen, restrictive growth control, yeast lifespan reduction project (AID 706;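 active means growth inhibition above a set limit, 3 SD over mean compound inhibition, in both replicates, cut at about 43% in these data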;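 further: modified DeaD lifespan yeast strain shifted to restrictive glucose medium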). Particulars: OD615, 48 h, at 10 µM, stronger effect = higher value. A digest of the protocol:
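material = engineered S. cerevisiae DeaD strain | medium = glucose-based CSMM-D restrictive medium | times = 4 h pre-incubation, 48 h exposure at 30 °C | technique = OD615 absorbance reading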

Assay [3] can be described thus: doxorubicin toxicity protection in MRP-1 cells – H69AR cells, CellTiter-Glo, duplicate, MRP-1 activator project, pilot screen (AID 807;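 active means viability increase at or above a cutoff of the median across tested compounds plus 3 SD, cut at about 8.5% in these data, passing the limit was not always enough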;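 further: compound pretreatment 18-22 h then 72 h combined with doxorubicin; 0% = doxorubicin alone and 100% = vehicle without doxorubicin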). As to conditions: H69AR viability with doxorubicin, CellTiter-Glo luminescence; at 10 µM; stronger effect = higher value. (In general: Cellular ATP, detected with luciferase, serves as a proxy for viable cell number.)
Assay [4] is described as follows: viability of HCT116 without oncogenic beta-catenin – human colon tumor cells, pilot screen (AID 823;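 active means cell viability at or below a set limit in both duplicate runs, the limit being the all-compound median minus 4 SD, cut at about 23% in these data, passing the limit was not always enough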;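 further: 0% = wells killed by 20 µM Hyamine and 100% = untreated DMSO cell wells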). Particulars: HCT116 beta-catenin knockout viability, CellTiter-Glo, 60 h; at 10 µM; stronger effect = lower value.
The nature of assay [5]: viability of PTEN-null HCT116 cells – cell-based, HCT116 clonal line, CellTiter-Glo, pilot screen (AID 824;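 active means viability at or below 27.92% in each of two runs, the all-compound median minus 4 SD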;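 further: 0% = 20 µM Hyamine control and 100% = vehicle cell control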). Particulars: HCT116 PTEN-deleted viability, 60 h, at 10 µM, stronger effect = lower value.
Assay [6] is described as follows: RAM pathway blockade in budding yeast – dse1pr::URA3 reporter, 5-FOA selection, pilot screen (AID 869).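 Further: 0% = DMSO wells with no growth and 100% = 10 µM 1-NA-PP1 with full growth; RAM network block rescues cells from 5-FOA so hits raise OD615 growth.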 Particulars: S. cerevisiae dse1pr::URA3 5-FOA growth, OD615, 2 d; at 10 µM; stronger effect = higher value; strain carries analog-sensitive mutant Cbk1 kinase.
A short description of assay [7]: RAM signaling pathway blockade in yeast – S. cerevisiae, Pdr1DBD-CYC8 efflux-inhibited sensitized strain, primary screen (AID 1298;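 active means RAM network inhibition above 8.4% in each of two replicates, 3 SD over the compound average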;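 further: 0% = DMSO untreated cells without growth and 100% = 10 µM 1-NA-PP1 full growth; higher means more yeast growth rescued from 5-FOA killing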). As to conditions: S. cerevisiae cbk1-as DSE1-URA3 strain, 5-FOA growth OD615, 2 d; at 50 µM; stronger effect = higher value.

Consider `CCOC(=O)N1CCC(NC(=O)C2CCCCN2S(=O)(=O)c2ccc(F)cc2)CC1` (centres undefined), for which the growth inhibition in assay [1] is -12.5%; in assay [2], -1.21%. Moreover, the viability increase in assay [3] is -3.71%. In addition, the viability was 94% in assay [4] and 89.6% in assay [5]. Also, in assay [6], the inhibition is 0.405%. The RAM network inhibition in assay [7] is -0.16%.

Regarding `O=C(C1CCCN(S(=O)(=O)c2ccccc2)C1)N1CCCCCC1` (centres undefined), the growth inhibition is -1.18% in assay [1] and 0% in assay [2]. In addition, the viability increase in assay [3] was -1.36%. Moreover, the viability in assay [4] is 79.6%; in assay [5], 94.3%. Besides, the inhibition in assay [6] was 1.79%. Besides, the RAM network inhibition in assay [7] was 4.15%.

Consider `COc1ccc(C(=O)Nc2cccnc2)cc1S(=O)(=O)N1CCOCC1`, for which the figures for the growth inhibition in assay [1] and in assay [2] were -8.01% and -10.6%, respectively. In addition, the viability increase in assay [3] is -0.17%. The viability is 103% in assay [4] and 99.1% in assay [5]. For the same compound, the inhibition in assay [6] is 0.84%. The RAM network inhibition in assay [7] was 0.46%.

In the case of `CC1CCCCC1NC(=O)c1nnc(Cc2ccc(Cl)cc2)o1` (centres undefined), the growth inhibition in assay [1] is -9.84%; in assay [2], -0.745%. The viability increase in assay [3] was 3.87%. In addition, the values for the viability in assay [4] and in assay [5] were 104% and 90.8%, respectively. Besides, the inhibition in assay [6] is 1.07%. Also, the RAM network inhibition in assay [7] was 9.76%.

On to `CCOc1ccccc1N(CC(=O)Nc1ccccc1C(=O)O)S(C)(=O)=O`, for which the figures for the growth inhibition in assay [1] and in assay [2] were -15.5% and -9.54%, respectively. Besides, in assay [3], the viability increase is 0.9%. The viability in assay [4] is 97.5%; in assay [5] it was 85.1%. The inhibition in assay [6] was 0.11%. In addition, the RAM network inhibition in assay [7] is 5.86%.

Regarding `Cc1nn2c(=O)cc(CSc3nc4ccccc4[nH]3)nc2s1`, the growth inhibition in assay [1] is -3.92%; in assay [2], 2.41%. Besides, the viability increase in assay [3] is -2.31%. In addition, the viability in assay [4] and in assay [5] was 103% in each case. In addition, the inhibition in assay [6] is 1.35%. In assay [7], the RAM network inhibition was 0.17%.

Take `CCCOc1ccc2ccccc2c1/C=N/n1c(C)nnc1-n1nc(C)cc1C`: the growth inhibition in assay [1] is -5.19%; in assay [2], 1.04%. Further, the viability increase in assay [3] was -4.98%. The viability in assay [4] is 18.6% (active); in assay [5], 19.6% (active). For the same compound, the inhibition in assay [6] was -0.29%. For the same compound, the RAM network inhibition in assay [7] is -2.3%.

As for `Nc1c(S(=O)(=O)c2ccccc2)c2nc3ccccc3nc2n1/N=C/c1ccco1`, the growth inhibition in assay [1] was -7.84%; in assay [2], -8.93%. In addition, in assay [3], the viability increase is -5.63%. Besides, the viability in assay [4] was 51.5%; in assay [5], 52%. Also, the inhibition in assay [6] was 2.34%. In assay [7], the RAM network inhibition is 4.98%.

On to `O=C(Nc1ccc(S(=O)(=O)N2CCCC2)cc1)C1COc2ccccc2O1` (centres undefined), for which the growth inhibition in assay [1] is -10.9%; in assay [2], -15.6%. In assay [3], the viability increase was 0.84%. Further, the viability was 97.8% in assay [4] and 83% in assay [5]. In addition, in assay [6], the inhibition was 1.24%. For the same compound, the RAM network inhibition in assay [7] is 5.44%.

On to `COC(=O)c1ccc(Cl)c(NC(=O)NC2CCCCC2)c1`, for which the growth inhibition is -15.1% in assay [1] and -5.54% in assay [2]. In assay [3], the viability increase was -1.61%. Also, the viability in assay [4] is 96.3%; in assay [5], 93%. For the same compound, the inhibition in assay [6] was 2.23%. Besides, the RAM network inhibition in assay [7] is 6.1%.

For `Cc1occc1-c1nnc2sc(-c3ccc(-c4ccc(Cl)cc4)o3)nn12`, the growth inhibition was 7.94% in assay [1] and 21.2% in assay [2]. In addition, the viability increase in assay [3] is 2.86%. Also, the figures for the viability in assay [4] and in assay [5] were 106% and 95.8%, respectively. The inhibition in assay [6] is 3.19%. Besides, the RAM network inhibition in assay [7] was 5.57%.

As to `COc1ccc(Cn2c(=O)[nH]c3cc(C(=O)NCCCN4CCCCC4)ccc3c2=O)cc1`, the results for the growth inhibition in assay [1] and in assay [2] were -4.93% and -8.5%, respectively. Besides, in assay [3], the viability increase was -2.31%. Also, the viability in assay [4] is 74.5%; in assay [5] it was 77.4%. Also, in assay [6], the inhibition is 0.53%. For the same compound, the RAM network inhibition in assay [7] was 4.83%.

For orientation: viability means a read-out of living cells in per cent, often relative to untreated cells. By inhibition is commonly meant the drop in the measured response relative to a control, in per cent.
